Here are results for 35 compounds from ChEMBL document CHEMBL4428043, “Fragment-Based Discovery of Dual JC Virus and BK Virus Helicase Inhibitors” (J Med Chem, 2016).

What is called IC50 is the concentration that gives 50% inhibition. For orientation: CC50 means the concentration at which the toxic effect on the cells reaches its halfway point. In general, EC50 refers to the concentration that produces a half-maximal response.

A short description of data set [1]: Inhibition of helicase activity of BK polyomavirus LTAg (E265 to D629 residues) expressed in Escherichia coli using Cy5/BHQ3 dsDNA pre-incubated for 20 mins and measured after 120 to 180 mins by fluorescence based assay. Also noted: species or system Betapolyomavirus hominis.
The target of the next data set is T1, Large T antigen (JC polyomavirus, UniProt P03072).
T1 sequence (P03072 whole entry): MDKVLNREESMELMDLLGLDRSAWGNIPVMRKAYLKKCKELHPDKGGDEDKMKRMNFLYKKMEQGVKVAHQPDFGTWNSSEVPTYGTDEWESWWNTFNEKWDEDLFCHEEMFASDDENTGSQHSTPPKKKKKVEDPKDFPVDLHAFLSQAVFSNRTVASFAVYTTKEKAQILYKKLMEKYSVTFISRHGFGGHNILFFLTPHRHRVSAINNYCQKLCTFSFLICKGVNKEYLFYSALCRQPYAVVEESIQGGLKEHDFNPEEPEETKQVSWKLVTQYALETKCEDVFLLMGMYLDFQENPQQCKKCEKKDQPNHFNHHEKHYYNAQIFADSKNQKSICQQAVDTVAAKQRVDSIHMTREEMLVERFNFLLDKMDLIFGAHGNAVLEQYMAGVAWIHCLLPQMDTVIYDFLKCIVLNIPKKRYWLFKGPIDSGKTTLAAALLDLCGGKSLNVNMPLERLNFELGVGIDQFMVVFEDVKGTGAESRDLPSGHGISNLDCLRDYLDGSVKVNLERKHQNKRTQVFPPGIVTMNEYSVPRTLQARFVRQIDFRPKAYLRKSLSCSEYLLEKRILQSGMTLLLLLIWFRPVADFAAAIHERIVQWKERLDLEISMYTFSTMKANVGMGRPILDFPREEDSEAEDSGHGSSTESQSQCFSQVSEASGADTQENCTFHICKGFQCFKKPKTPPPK
In words: Inhibition of helicase activity of JC polyomavirus LTAg (E264 to D628 residues) expressed in Escherichia coli using Cy5/BHQ3 dsDNA pre-incubated for 20 mins and measured after 120 to 180 mins by fluorescence based assay.

Data set [2] in a line: Cytotoxicity against […] G144 […] cells. It is filed as cell-based.
The test system of another data set is JC polyomavirus. In words: Antiviral activity against JC polyomavirus infected in […] G144 […] cells assessed as reduction in late viral protein and viral capsid protein VP1 incubated for 72 hrs by branched DNA assay. The class given is functional, organism-based. Put shortly:
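G144 […] cells plated on poly-ornithine (0.005%)/laminin (10 µg/ml)-coated flasks, infected with MAD4 JCV at MOI = 1 TCID₅₀ for 24 hr, then replated at 5,000 cells/well in differentiation medium. Compounds added in DMSO (0.5% final) for 72 hr. Lysates denatured with NaOH at 52°C for 30 min; VP1 DNA measured by bDNA capture probes. EC50 from four-parameter curve fit.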

In the case of `c1ccc(-c2nn3cnnc3s2)c(OCCN2CCOCC2)c1`, the values for the IC50 (in data set [1]; against Large T antigen) were 73 µM and 52 µM, respectively.

`Cc1ccccc1-c1nn2cnnc2s1`: the IC50 (in data set [1]; against Large T antigen) was greater than 80 µM throughout.

Regarding `Oc1ccccc1-c1nn2cnnc2s1`, the IC50 (in data set [1]; on Large T antigen) was greater than 80 µM throughout.

With `c1ccc(-c2nc3ccncc3s2)c(OCCC2CCOCC2)c1`, the values for the IC50 (in data set [1]; on Large T antigen) were 11 µM and 9.6 µM, respectively. Further, the CC50 in data set [2] was greater than 50 µM. The concentration for a half-maximal effect (EC50) with JC polyomavirus came to 7.7 µM.

As for `c1ccc(Oc2ccccc2-c2nn3cnnc3s2)cc1`, the values for the IC50 (in data set [1]; against Large T antigen) were 3.7 µM and 4.9 µM, respectively. Further, the 50% cytotoxic concentration (CC50) in data set [2] was greater than 50 µM. For the same compound, in the data set on JC polyomavirus, the EC50 worked out at 34 µM.

For the compound `CC(=O)Nc1ccc(Oc2ccccc2-c2nc3ccncc3s2)cc1`, the figures for the half-inhibitory concentration (IC50) (in data set [1]; against Large T antigen) were 1.6 µM and 0.9 µM, respectively. Moreover, in data set [2], the CC50 was greater than 50 µM. In the data set on JC polyomavirus, the EC50 was found to be 48 µM.

Turning to `c1ccc(Oc2ccccc2-c2nc3ccncc3s2)cc1`, the IC50 in data set [1] worked out at 10.2 µM; at Large T antigen, 10.5 µM. The compound further gave a CC50 in data set [2] greater than 50 µM. The EC50 with JC polyomavirus was found to be 36 µM.

With `COc1cccc(OC)c1-c1nn2cnnc2s1`, the IC50 (in data set [1]; against Large T antigen) was greater than 80 µM in each case.

In the case of `COc1ccc(-c2nn3cnnc3s2)c(OC)c1`, the IC50 in data set [1] was determined as 24 µM; on Large T antigen, 18 µM.

Consider `CNc1cc2nc(-c3ccccc3OC)sc2cn1`, for which the IC50 (in data set [1]; against Large T antigen) was greater than 80 µM throughout.

Consider `c1ccc(-c2nn3cnnc3s2)c(OCC2CCOCC2)c1`, for which the 50% inhibitory concentration (IC50) in data set [1] is 17 µM; against Large T antigen it was 6.3 µM.

In the case of `c1cc2c(c(-c3nn4cnnc4s3)c1)OCC2`, the 50% inhibitory concentration (IC50) in data set [1] was 21 µM; against Large T antigen, 13.5 µM. Moreover, the half-maximal cytotoxic concentration (CC50) in data set [2] was greater than 50 µM. The concentration giving a half-maximal response (EC50) in the data set on JC polyomavirus is greater than 16 µM.

Turning to `Oc1ccccc1-c1nc2ccncc2s1`, the results for the IC50 (in data set [1]; on Large T antigen) were 53 µM and 37 µM, respectively.

In the case of `CN(C)c1ccccc1-c1nn2cnnc2s1`, the IC50 (in data set [1]; on Large T antigen) was greater than 80 µM each time.

As for `c1ccc(Oc2ncncc2-c2nn3cnnc3s2)cc1`, the 50% inhibitory concentration (IC50) (in data set [1]; at Large T antigen) was greater than 80 µM in each case.

Turning to `CCOc1ccccc1-c1nc2ccncc2s1`, the IC50 was found to be 8 µM in data set [1] and 9.1 µM against Large T antigen. In addition, in data set [2], the CC50 was greater than 50 µM. Besides, in the data set on JC polyomavirus, the EC50 is 7.4 µM.

With `COc1ccccc1-c1nc2ccncc2s1`, the values for the half-maximal inhibitory concentration (IC50) (in data set [1]; against Large T antigen) were 10.7 µM and 5 µM, respectively. In data set [2], this compound came in with a 50% cytotoxic concentration (CC50) greater than 50 µM. Further, the half-maximal effective concentration (EC50) in the data set with JC polyomavirus was found to be 1.5 µM.

With `CCOc1ccccc1-c1nc2cnccc2s1`, the 50% inhibitory concentration (IC50) (in data set [1]; against Large T antigen) was greater than 80 µM throughout.

`COc1ccccc1-c1nn2cnnc2s1`: the values for the concentration for half-maximal inhibition (IC50) (in data set [1]; against Large T antigen) were 29 µM and 19.4 µM, respectively. Moreover, the CC50 in data set [2] was greater than 80 µM. Also, in the data set on JC polyomavirus, the EC50 was greater than 60 µM.

In the case of `COc1ccccc1Cc1nn2cnnc2s1`, the half-inhibitory concentration (IC50) (in data set [1]; on Large T antigen) was greater than 80 µM in each case.

On Large T antigen, `CCOc1ccccc1-c1nn2cnnc2s1` came in with an IC50 of 18 µM. The compound also came in with a CC50 in data set [2] greater than 65 µM. The concentration giving a half-maximal response (EC50) in the data set with JC polyomavirus amounted to 44 µM.

Regarding `c1ccc(Oc2ccncc2-c2nn3cnnc3s2)cc1`, the results for the IC50 (in data set [1]; against Large T antigen) were 7.3 µM and 5.5 µM, respectively.

For `CC(=O)Nc1ccc(Oc2ncccc2-c2nc3ccncc3s2)cc1`, the IC50 at Large T antigen is 0.6 µM. This compound also displayed a CC50 in data set [2] greater than 50 µM. Further, the half-maximal effective concentration (EC50) in the data set with JC polyomavirus was 40 µM.

Turning to `COCCOc1ccccc1-c1nn2cnnc2s1`, the results for the IC50 (in data set [1]; on Large T antigen) were 63 µM and 28.5 µM, respectively.

Regarding `COc1ccccc1-c1nc2cc(N)ncc2s1`, the results for the 50% inhibitory concentration (IC50) (in data set [1]; at Large T antigen) were 8.7 µM and 4.3 µM, respectively.

For `c1ccc(C2CC2)c(-c2nn3cnnc3s2)c1`, the concentration for half-maximal inhibition (IC50) (in data set [1]; against Large T antigen) was greater than 80 µM each time.

For the compound `c1cc2c(c(-c3nn4cnnc4s3)c1)OCCC2`, the values for the IC50 (in data set [1]; against Large T antigen) were 24 µM and 15.5 µM, respectively.

Regarding `c1ccc(Oc2ncccc2-c2nn3cnnc3s2)cc1`, the values for the 50% inhibitory concentration (IC50) (in data set [1]; against Large T antigen) were 11 µM and 8.8 µM, respectively. The compound further yielded a CC50 in data set [2] greater than 50 µM. For the same compound, the EC50 in the data set with JC polyomavirus stood at 76 µM.

`COc1cccc(-c2nn3cnnc3s2)c1OC`: the IC50 in data set [1] is greater than 80 µM; at Large T antigen it was 62 µM.

For `COc1ccccc1-c1nc2ccnc(N)c2s1`, the IC50 (in data set [1]; against Large T antigen) was greater than 80 µM in each case.

As for `Nc1ccccc1-c1nn2cnnc2s1`, the half-inhibitory concentration (IC50) (in data set [1]; against Large T antigen) was greater than 80 µM each time.

As for `c1ccc(Oc2ncccc2-c2nc3ccncc3s2)cc1`, the IC50 worked out at 1.3 µM in data set [1] and 1.4 µM against Large T antigen. Also, the half-maximal cytotoxic concentration (CC50) in data set [2] was greater than 50 µM. Moreover, the half-maximal effective concentration (EC50) in the data set on JC polyomavirus is 3.8 µM.

Turning to `c1ccc(-c2nn3cnnc3s2)c(OCCC2CCOCC2)c1`, the IC50 amounted to 8.4 µM in data set [1] and 5.8 µM on Large T antigen. The compound also came in with a CC50 in data set [2] greater than 50 µM. In the data set with JC polyomavirus, the EC50 worked out at 15 µM.

Take `c1cc2c(c(-c3nc4ccncc4s3)c1)OCC2`: the concentration for half-maximal inhibition (IC50) in data set [1] turned out to be 15 µM; at Large T antigen it was 8.7 µM. The compound also showed a CC50 in data set [2] greater than 50 µM. In addition, the EC50 in the data set on JC polyomavirus was found to be 0.26 µM.

`N#CCCCOc1ccccc1-c1nn2cnnc2s1`: the IC50 in data set [1] is 42 µM; at Large T antigen it was 25 µM.
